Results from ChEMBL document CHEMBL1140534, “Heteroaryl beta-tetralin ureas as novel antagonists of human TRPV1” (Bioorg Med Chem Lett, 2007).

Assays:
[1] = molecular target: T1, Transient receptor potential cation channel subfamily V member 1 (Homo sapiens, UniProt Q8NER1); assay: Displacement of [3H]RTX from human TRPV1 expressed in HEK293 cells; type: cell-based
How it was run: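 Membranes from hTRPV1/HEK293 cells, prepared in HEPES buffer pH 7.4 (20 mM HEPES, NaCl, sucrose, MgCl2, CaCl2, KCl). Incubated 60 min at 37 °C with 0.3–0.6 nM [3H]-RTX. Samples cooled on ice, alpha-acid glycoprotein added, then centrifuged and pellets counted by scintillation. Nonspecific binding defined with 200 nM unlabeled RTX. Reported as Ki.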

[2] = molecular target: T1, Transient receptor potential cation channel subfamily V member 1; assay: Antagonist activity at human recombinant TRPV1 expressed in HEK293 cells assessed as inhibition of capsaicin-induced calcium by FLIPR method; type: functional, cell-based
How it was run: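 Stably transfected hTRPV1/HEK293 cells grown on poly-D-lysine for 2 days, then loaded with Fluo-3/AM for 1 h. Each well receives a single compound concentration. Intracellular Ca2+ is read by FLIPR for 3 min before capsaicin is added at a final 15 nM to fully activate TRPV1. Antagonist potency is reported as IC50.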

T1 sequence (Q8NER1 whole entry): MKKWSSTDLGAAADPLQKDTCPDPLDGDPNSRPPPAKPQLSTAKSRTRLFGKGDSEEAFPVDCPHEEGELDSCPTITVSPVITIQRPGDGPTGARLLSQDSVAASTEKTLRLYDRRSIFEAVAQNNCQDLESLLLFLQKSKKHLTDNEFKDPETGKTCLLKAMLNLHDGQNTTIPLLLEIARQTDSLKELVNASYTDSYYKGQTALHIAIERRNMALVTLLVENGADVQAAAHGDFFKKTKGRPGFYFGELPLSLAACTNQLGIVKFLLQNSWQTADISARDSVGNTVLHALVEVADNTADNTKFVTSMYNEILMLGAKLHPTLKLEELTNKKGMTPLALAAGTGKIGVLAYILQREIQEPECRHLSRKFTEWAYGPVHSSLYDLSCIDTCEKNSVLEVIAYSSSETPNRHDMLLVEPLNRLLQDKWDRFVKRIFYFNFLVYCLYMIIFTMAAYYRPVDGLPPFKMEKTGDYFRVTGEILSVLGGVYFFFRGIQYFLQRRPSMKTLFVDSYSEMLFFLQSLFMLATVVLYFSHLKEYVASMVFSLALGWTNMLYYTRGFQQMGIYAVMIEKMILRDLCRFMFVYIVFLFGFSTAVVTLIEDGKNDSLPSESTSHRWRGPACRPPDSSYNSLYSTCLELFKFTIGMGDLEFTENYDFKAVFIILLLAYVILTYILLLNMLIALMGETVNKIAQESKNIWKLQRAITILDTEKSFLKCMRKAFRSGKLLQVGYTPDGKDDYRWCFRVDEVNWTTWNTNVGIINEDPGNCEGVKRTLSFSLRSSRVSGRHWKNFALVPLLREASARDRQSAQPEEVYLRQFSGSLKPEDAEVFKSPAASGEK

Row | Ki [1] [nM] | IC50 [2] [nM] | SMILES
1 | 0.8 | 350 | O=C(Nc1cccc2cnccc12)NC1CCc2cc(F)ccc2C1CC1CC1 (centres undefined)
2 |  | 200 | O=C(Nc1cccc2cnccc12)NC1CCc2cc(O)ccc2C1Cc1ccccc1 (centres undefined)
3 | 8 | 36 | COc1ccc(CC2c3ccc(OC)cc3CCC2NC(=O)Nc2cccc3cnccc23)cc1 (centres undefined)
4 | 22 | 360 | O=C(Nc1cccc2ccc(O)cc12)NC1CCc2cc(F)ccc2C1Cc1ccc(C(F)(F)F)cc1 (centres undefined)
5 | 1290 | 680 | COc1ccc(C(C)CNC(=O)Nc2cccc3cnccc23)cc1 (centres undefined)
6 | 4 | 20 | O=C(Nc1cccc2cnccc12)NC1CCc2ccccc2C1Cc1ccccc1 (centres undefined)
7 | 3 | 25 | COc1ccc2c(c1)CCC(NC(=O)Nc1cccc3cnccc13)C2Cc1ccccc1 (centres undefined)
8 | 578 | 184 | COc1ccc(C(CNC(=O)Nc2cccc3cnccc23)Cc2cccnc2)cc1 (centres undefined)
9 | 6 | 14 | COc1ccc(C(CNC(=O)Nc2cccc3cnccc23)Cc2ccccc2)cc1 (centres undefined)
10 | 8 | 5 | O=C(NCC(Cc1ccccc1)c1ccc(F)cc1)Nc1cccc2cnccc12 (centres undefined)
11 | 4 | 12 | O=C(Nc1cccc2cnccc12)NC1CCc2cc(F)ccc2C1Cc1ccccc1 (centres undefined)
12 | 2 | 17 | O=C(Nc1cccc2cnccc12)NC1CCc2cc(Br)ccc2C1Cc1ccccc1 (centres undefined)
13 | 1 | 22 | COc1ccc2c(c1)CCC(NC(=O)Nc1cccc3cnccc13)C2Cc1ccc(Br)cc1 (centres undefined)
14 | 1 | 10 | O=C(Nc1cccc2cnccc12)NC1CCc2cc(F)ccc2C1Cc1ccc(C(F)(F)F)cc1 (centres undefined)
15 | 11 | 63 | O=C(Nc1cccc2cnccc12)NC1CCc2cc(Cl)ccc2C1Cc1ccccc1 (centres undefined)
16 | 5 | 86 | O=C(Nc1cccc2cnccc12)NC1CCc2ccc(Cl)cc2C1Cc1ccccc1 (centres undefined)
17 | 20 | 19 | O=C(NCC(Cc1cccc(C(F)(F)F)c1)c1ccc(F)cc1)Nc1cccc2cnccc12 (centres undefined)
18 | 4 | 140 | O=C(Nc1cccc2cnccc12)NC1CCc2cc(F)ccc2C1Cc1cccs1 (centres undefined)
19 | 2 | 100 | C=CCC1c2ccc(F)cc2CCC1NC(=O)Nc1cccc2cnccc12 (centres undefined)
20 | 10 | 60 | COc1ccc2c(c1)CCC(NC(=O)Nc1cccc3ccc(O)cc13)C2Cc1ccccc1 (centres undefined)
21 | 20 | 230 | COc1cc2c(cc1OC)C(Cc1ccccc1)C(NC(=O)Nc1cccc3cnccc13)CC2 (centres undefined)
22 | 4 |  | O=C(NCC(Cc1ccccc1)c1ccc(C(F)(F)F)cc1)Nc1cccc2cnccc12 (centres undefined)
23 | 17 | 21 | COc1ccc2c(c1)CCC(NC(=O)Nc1cccc3cnccc13)C2Cc1ccc(C#N)cc1 (centres undefined)
24 |  | > 1000 | COc1ccc2c(c1)CCC(NC(=O)Nc1cccc3cnccc13)C2Cc1cccnc1 (centres undefined)
25 |  | > 1000 | N#CCC1c2ccc(Cl)cc2CCC1NC(=O)Nc1cccc2cnccc12 (centres undefined)
26 | 2 | 16 | O=C(Nc1cccc2cnccc12)NC1CCc2c(Cl)cccc2C1Cc1ccccc1 (centres undefined)
27 | 2 | 13 | COc1ccc2c(c1)CCC(NC(=O)Nc1cccc3cnccc13)C2Cc1cccc(Cl)c1 (centres undefined)
28 | 16 | 83 | O=C(Nc1cccc2cnccc12)NC1CCc2cc(F)ccc2C1Cc1ccoc1 (centres undefined)
29 | 2 | 2 | COc1ccc2c(c1)CCC(NC(=O)Nc1cccc3cnccc13)C2Cc1ccc(C(F)(F)F)cc1 (centres undefined)
